Experimental data from different studies.
Lines come from different studies, so protocols differ.
Target: Calcium/calmodulin-dependent protein kinase kinase 1 (CAMKK1, Homo sapiens, UniProt Q8N5S9)

Compound | test | setting | quantity | value
NS(=O)(=O)c1cc(NC(=O)Cc2ccccc2)ccc1Oc1cccc(Cl)c1 | cell-free assay, competition with immobilised ligand | 1 µM | remaining binding | 100%
Nc1nc(Nc2ccc(S(N)(=O)=O)cc2)nn1C(=O)c1c(F)cccc1F | cell-free assay | 0.5 µM | remaining signal | 86.4%
CCN1CCC2(CC1)NC(=O)c1c(c3ccc(Cl)c(Cl)c3n1C)C2C#N (racemic) | thermal stability, DSF | 10 µM | ΔTm | -0.1 °C
CC1=C(C#N)C(c2ccc3c(c2)c(NC(=O)c2ccccc2C)nn3C)C(C#N)=C(C)N1 | cell-free assay, competition with immobilised ligand | 1 µM | remaining binding | 100%
COc1cc(Cl)c(C(=O)N[C@@H](CN[C@H]2CC[C@@H](N)CC2)Cc2ccc(C#N)cc2)cc1-c1ccc(CN[C@H](C)c2ccc(C)cc2)o1 | enzyme activity, inhibitor | 1 µM | remaining activity | 100%
Cc1ccc(C(=O)NCc2ccsc2)cc1C#Cc1cn(C(C)C)c2ncnc(N)c12 | enzyme activity, inhibitor | 1 µM | activity vs control | 84%
O=C(Nc1cnn(-c2csc(C(=O)NC3COC3)c2)c1)Nc1c(F)cccc1Cl | enzyme activity, inhibitor | 5 µM | remaining activity | 93.7%
CCCCNc1ncc2c(-c3ccc(F)cc3)nn(C[C@H]3CC[C@H](N)CC3)c2n1 | target engagement in cells, inhibitor, chemoproteomics | 20 mM | inhibition | 20.6%
CN1CC(Oc2cnc(C#N)cc2-c2ccn3nc(NC(=O)C4CC4)cc3c2)C1 | enzyme activity, inhibitor | 1 µM | inhibition | 3%
N#CCCc1ccc2c(c1)-c1[nH]c3ccc([N+](=O)[O-])cc3c1CC(=O)N2 | cell-free assay | 0.5 µM | remaining signal | 86.7%
Nc1ncnc2occ(-c3ccc(NC(=O)Nc4cc(C(F)(F)F)ccc4F)cc3)c12 | cell-free assay, inhibitor | 20 µM | remaining signal | 28%
Cn1c2c(c3ccc(Cl)c(Cl)c31)C(C#N)C(C)(C)NC2=O (stereo not shown) | thermal stability, DSF | 10 µM | ΔTm | 2.6 °C
O=c1nc(-c2ccccn2)sc2ccccc12 | binding, competition with immobilised ligand | 1 µM | remaining binding | 96%
Cn1c2c(c3ccc(Cl)c(Cl)c31)C(C#N)C1(CCOCC1)NC2=O (stereo not shown) | thermal stability, DSF | 10 µM | ΔTm | 1.2 °C
Cc1nccc(COC(=O)N2C[C@@H]3[C@@H](CNC(=O)c4ccc5[nH]nnc5c4)[C@@H]3C2)n1 | cell-free assay, competition with immobilised ligand | 1 µM | remaining binding | 100%
O=C1Nc2ccc(Cl)cc2C1=Cc1cc(Cl)c(O)c(Cl)c1 | cell-free assay | 0.5 µM | remaining signal | 52.5%
CCCCN(CCCC)C(=O)CN1C[C@H](c2cc(OC)c3c(c2)OCO3)[C@@H](C(=O)O)[C@@H]1CC(C)(C)CCC | cell-free assay, competition with immobilised ligand | 1 µM | remaining binding | 100%
Cc1sc(C(=O)NC2COC2)cc1-n1cc(NC(=O)Nc2c(F)cccc2Cl)cn1 | enzyme activity, inhibitor | 10 µM | remaining activity | 121%
c1ccc(CNc2nc(N3CCOc4ccccc43)nc3c2CCCC3)cc1 | target engagement in cells, inhibitor, chemoproteomics | 20 mM | inhibition | -7.1%
